Results as given in ChEMBL document CHEMBL3124902, “Homoisoflavonoids as potential imaging agents for β-amyloid plaques in Alzheimer's disease” (Eur J Med Chem, 2014).
Active and inactive are the calls of the source. No cut-off for these calls is given here.

Key:
[1] = target: T1, Amyloid-beta precursor protein (Homo sapiens, UniProt P05067); assay: Displacement of [125I]IMPY from amyloid beta (1 to 40) (unknown origin) after 2 hrs by gamma counting analysis
Outline: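 Incubation was 2 h at 37 °C. Bound and free fractions were separated by filtration through GF/B filters, followed by ice-cold PBS washes and counting. IC50 came from displacement curves of three independent experiments, done in duplicate. Ki was obtained by Cheng-Prusoff.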

[2] = test system: Heart; assay: Biodistribution in ICR mouse heart at 2 uCi, iv measured at 10 mins by gamma counting analysis; assay type: ADME, organism-based; conditions: in vivo
Outline: (§1)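 The radioiodinated ligand was given intravenously to normal ICR mice, n=5 per time point. Mice were euthanized at 2, 10, 30, 60 and 120 min, and organs were removed and weighed. Radioactivity was gamma counted. %ID/g was calculated as counts per gram of tissue divided by counts of 1% of the injected dose, taken from a 100-fold diluted aliquot.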

[3] = test system: Spleen; assay: Biodistribution in ICR mouse spleen at 2 uCi, iv measured at 1 hr by gamma counting analysis; assay type: ADME, organism-based; conditions: in vivo; outline: as §1
[4] = test system: Kidney; assay: Biodistribution in ICR mouse kidney at 2 uCi, iv measured at 10 mins by gamma counting analysis; assay type: ADME, organism-based; conditions: in vivo; outline: as §1
[5] = test system: Liver; assay: Biodistribution in ICR mouse liver at 2 uCi, iv measured at 2 mins by gamma counting analysis; assay type: ADME, organism-based; conditions: in vivo; outline: as §1
[6] = test system: Blood; assay: Biodistribution in ICR mouse blood at 2 uCi, iv measured at 2 mins by gamma counting analysis; assay type: ADME, organism-based; conditions: in vivo; outline: as §1
[7] = test system: Blood; assay: Biodistribution in ICR mouse blood at 2 uCi, iv measured at 2 hrs by gamma counting analysis; assay type: ADME, organism-based; conditions: in vivo; outline: as §1
[8] = test system: Brain; assay: Biodistribution in ICR mouse brain at 2 uCi, iv measured at 1 hr by gamma counting analysis; assay type: ADME, organism-based; conditions: in vivo; outline: as §1
[9] = test system: Liver; assay: Biodistribution in ICR mouse liver at 2 uCi, iv measured at 10 mins by gamma counting analysis; assay type: ADME, organism-based; conditions: in vivo; outline: as §1
[10] = test system: Spleen; assay: Biodistribution in ICR mouse spleen at 2 uCi, iv measured at 2 hrs by gamma counting analysis; assay type: ADME, organism-based; conditions: in vivo; outline: as §1
[11] = test system: Brain; assay: Biodistribution in ICR mouse brain at 2 uCi, iv measured at 2 mins by gamma counting analysis; assay type: ADME, organism-based; conditions: in vivo; outline: as §1
[12] = test system: Brain; assay: Biodistribution in ICR mouse brain at 2 uCi, iv measured at 30 mins by gamma counting analysis; assay type: ADME, organism-based; conditions: in vivo, 0.5 h; outline: as §1
[13] = test system: Heart; assay: Biodistribution in ICR mouse heart at 2 uCi, iv measured at 2 mins by gamma counting analysis; assay type: ADME, organism-based; conditions: in vivo; outline: as §1
[14] = test system: Heart; assay: Biodistribution in ICR mouse heart at 2 uCi, iv measured at 2 hrs by gamma counting analysis; assay type: ADME, organism-based; conditions: in vivo; outline: as §1
[15] = test system: Liver; assay: Biodistribution in ICR mouse liver at 2 uCi, iv measured at 2 hrs by gamma counting analysis; assay type: ADME, organism-based; conditions: in vivo; outline: as §1
[16] = test system: Blood; assay: Biodistribution in ICR mouse blood at 2 uCi, iv measured at 1 hr by gamma counting analysis; assay type: ADME, organism-based; conditions: in vivo; outline: as §1
[17] = test system: Brain; assay: Biodistribution in ICR mouse brain at 2 uCi, iv measured at 10 mins by gamma counting analysis; assay type: ADME, organism-based; conditions: in vivo; outline: as §1
[18] = test system: Kidney; assay: Biodistribution in ICR mouse kidney at 2 uCi, iv measured at 30 mins by gamma counting analysis; assay type: ADME, organism-based; conditions: in vivo, 0.5 h; outline: as §1
[19] = test system: Brain; assay: Ratio of drug level in ICR mouse brain measured at 60 mins to drug level in ICR mouse brain measured at 2 mins; assay type: ADME; conditions: in vivo
Outline: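 Brain uptake (%ID/g) at 60 min was divided by uptake at 2 min after intravenous injection into normal ICR mice, n=5 per time point. Brain radioactivity was gamma counted and normalised to a 1% injected-dose standard.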

[20] = test system: Liver; assay: Biodistribution in ICR mouse liver at 2 uCi, iv measured at 30 mins by gamma counting analysis; assay type: ADME, organism-based; conditions: in vivo, 0.5 h; outline: as §1
[21] = test system: Lung; assay: Biodistribution in ICR mouse lung at 2 uCi, iv measured at 10 mins by gamma counting analysis; assay type: ADME, organism-based; conditions: in vivo; outline: as §1
[22] = test system: Lung; assay: Biodistribution in ICR mouse lung at 2 uCi, iv measured at 30 mins by gamma counting analysis; assay type: ADME, organism-based; conditions: in vivo, 0.5 h; outline: as §1
[23] = test system: Lung; assay: Biodistribution in ICR mouse lung at 2 uCi, iv measured at 2 mins by gamma counting analysis; assay type: ADME, organism-based; conditions: in vivo; outline: as §1
[24] = test system: Heart; assay: Biodistribution in ICR mouse heart at 2 uCi, iv measured at 1 hr by gamma counting analysis; assay type: ADME, organism-based; conditions: in vivo; outline: as §1
[25] = test system: Brain; assay: Biodistribution in ICR mouse brain at 2 uCi, iv measured at 2 hrs by gamma counting analysis; assay type: ADME, organism-based; conditions: in vivo; outline: as §1
[26] = test system: Heart; assay: Biodistribution in ICR mouse heart at 2 uCi, iv measured at 30 mins by gamma counting analysis; assay type: ADME, organism-based; conditions: in vivo, 0.5 h; outline: as §1
[27] = test system: Blood; assay: Biodistribution in ICR mouse blood at 2 uCi, iv measured at 10 mins by gamma counting analysis; assay type: ADME, organism-based; conditions: in vivo; outline: as §1
[28] = test system: Lung; assay: Biodistribution in ICR mouse lung at 2 uCi, iv measured at 1 hr by gamma counting analysis; assay type: ADME, organism-based; conditions: in vivo; outline: as §1
[29] = test system: Blood; assay: Biodistribution in ICR mouse blood at 2 uCi, iv measured at 30 mins by gamma counting analysis; assay type: ADME, organism-based; conditions: in vivo, 0.5 h; outline: as §1
[30] = test system: Spleen; assay: Biodistribution in ICR mouse spleen at 2 uCi, iv measured at 10 mins by gamma counting analysis; assay type: ADME, organism-based; conditions: in vivo; outline: as §1
[31] = test system: Spleen; assay: Biodistribution in ICR mouse spleen at 2 uCi, iv measured at 30 mins by gamma counting analysis; assay type: ADME, organism-based; conditions: in vivo, 0.5 h; outline: as §1
[32] = test system: Kidney; assay: Biodistribution in ICR mouse kidney at 2 uCi, iv measured at 2 hrs by gamma counting analysis; assay type: ADME, organism-based; conditions: in vivo; outline: as §1
[33] = test system: Lung; assay: Biodistribution in ICR mouse lung at 2 uCi, iv measured at 2 hrs by gamma counting analysis; assay type: ADME, organism-based; conditions: in vivo; outline: as §1
[34] = test system: Kidney; assay: Biodistribution in ICR mouse kidney at 2 uCi, iv measured at 1 hr by gamma counting analysis; assay type: ADME, organism-based; conditions: in vivo; outline: as §1
[35] = test system: Kidney; assay: Biodistribution in ICR mouse kidney at 2 uCi, iv measured at 2 mins by gamma counting analysis; assay type: ADME, organism-based; conditions: in vivo; outline: as §1
[36] = test system: Liver; assay: Biodistribution in ICR mouse liver at 2 uCi, iv measured at 1 hr by gamma counting analysis; assay type: ADME, organism-based; conditions: in vivo; outline: as §1
[37] = test system: Spleen; assay: Biodistribution in ICR mouse spleen at 2 uCi, iv measured at 2 mins by gamma counting analysis; assay type: ADME, organism-based; conditions: in vivo; outline: as §1
[38] = target: T1, Amyloid-beta precursor protein; assay: Binding affinity to beta amyloid-containing senile plaques of Alzheimer's disease patient at 50 uM after 20 mins by thioflavin-S staining-based fluorescence microscopic analysis
Outline: (§2)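 Paraffin sections of postmortem AD brain were dewaxed in xylene, passed through graded ethanol, then rinsed in water and 0.01 M PBS at pH 7.4. Sections were immersed in cold ligand (50 in 30% EtOH/0.1 M PBS) for 20 min and differentiated in 50% EtOH for 10 min. Adjacent sections were stained with ThS (1%, 5 min) and differentiated in 70% EtOH. Sections were then PBS-washed, mounted in 80% glycerin and imaged by fluorescence microscopy.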

[39] = target: Microtubule-associated protein tau (Homo sapiens) (UniProt P10636); assay: Binding affinity to hyperphosphorylated tau protein-containing neurofibrillary tangles of Alzheimer's disease patient at 50 uM after 20 mins by thioflavin-S staining-based fluorescence microscopic analysis; outline: as §2
Microtubule-associated protein tau (Homo sapiens), sequence (P10636 whole entry): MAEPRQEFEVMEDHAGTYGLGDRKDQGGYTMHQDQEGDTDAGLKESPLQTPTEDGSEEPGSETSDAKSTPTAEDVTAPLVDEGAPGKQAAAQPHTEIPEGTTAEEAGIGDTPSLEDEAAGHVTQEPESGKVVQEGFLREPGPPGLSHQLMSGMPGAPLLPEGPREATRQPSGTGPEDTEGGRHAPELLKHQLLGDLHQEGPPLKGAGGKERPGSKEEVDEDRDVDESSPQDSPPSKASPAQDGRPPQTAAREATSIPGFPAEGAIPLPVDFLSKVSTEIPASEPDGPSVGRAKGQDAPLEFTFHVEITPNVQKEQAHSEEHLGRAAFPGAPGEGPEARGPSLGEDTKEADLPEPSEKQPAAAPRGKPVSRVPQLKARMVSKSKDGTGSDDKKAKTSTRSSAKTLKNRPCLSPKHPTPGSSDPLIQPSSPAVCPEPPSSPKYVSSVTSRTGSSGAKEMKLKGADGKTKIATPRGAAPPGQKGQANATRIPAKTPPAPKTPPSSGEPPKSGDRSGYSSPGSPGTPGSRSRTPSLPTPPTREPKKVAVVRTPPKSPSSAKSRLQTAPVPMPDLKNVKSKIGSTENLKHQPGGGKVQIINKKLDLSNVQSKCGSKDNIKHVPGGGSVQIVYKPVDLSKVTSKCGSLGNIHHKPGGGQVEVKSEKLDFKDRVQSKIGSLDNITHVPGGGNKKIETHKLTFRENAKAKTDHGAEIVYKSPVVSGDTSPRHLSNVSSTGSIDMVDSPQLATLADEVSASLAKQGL

T1 sequence (P05067 whole entry): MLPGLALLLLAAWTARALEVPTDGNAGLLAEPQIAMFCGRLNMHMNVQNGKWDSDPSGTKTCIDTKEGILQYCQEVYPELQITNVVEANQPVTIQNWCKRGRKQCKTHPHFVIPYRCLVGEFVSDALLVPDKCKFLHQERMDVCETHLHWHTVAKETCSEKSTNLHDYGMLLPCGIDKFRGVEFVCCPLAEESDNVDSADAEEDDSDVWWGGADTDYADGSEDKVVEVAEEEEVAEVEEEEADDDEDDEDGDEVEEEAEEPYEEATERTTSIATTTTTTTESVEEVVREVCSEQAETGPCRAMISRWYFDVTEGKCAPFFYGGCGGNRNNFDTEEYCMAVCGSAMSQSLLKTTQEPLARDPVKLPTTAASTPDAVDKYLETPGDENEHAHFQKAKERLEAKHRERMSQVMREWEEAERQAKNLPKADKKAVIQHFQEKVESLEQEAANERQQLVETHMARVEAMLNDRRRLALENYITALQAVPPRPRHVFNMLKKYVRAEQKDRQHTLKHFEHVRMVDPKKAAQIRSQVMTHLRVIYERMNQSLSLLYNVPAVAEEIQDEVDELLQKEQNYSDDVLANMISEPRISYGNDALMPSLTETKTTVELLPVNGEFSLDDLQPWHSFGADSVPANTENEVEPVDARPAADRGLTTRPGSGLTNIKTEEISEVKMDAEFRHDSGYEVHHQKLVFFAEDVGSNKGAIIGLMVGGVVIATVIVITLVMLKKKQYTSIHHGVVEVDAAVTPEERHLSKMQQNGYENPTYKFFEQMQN

COc1ccc(/C=C2\COc3ccc(Br)cc3C2=O)cc1
Ki [1]: 9.98 nM

CN(C)c1ccc(/C=C2\COc3ccc([125I])cc3C2=O)cc1
Drug uptake [2]: 1.87 % ID/g
Drug uptake [3]: 0.4 % ID/g
Drug uptake [4]: 10.88 % ID/g
Drug uptake [5]: 13.57 % ID/g
Drug uptake [6]: 8.35 % ID/g
Drug uptake [7]: 1.05 % ID/g
Drug uptake [8]: 0.18 % ID/g
Drug uptake [9]: 4.71 % ID/g
Drug uptake [10]: 0.35 % ID/g
Drug uptake [11]: 2.61 % ID/g
Drug uptake [12]: 0.32 % ID/g
Drug uptake [13]: 4.46 % ID/g
Drug uptake [14]: 0.36 % ID/g
Drug uptake [15]: 1.05 % ID/g
Drug uptake [16]: 1.22 % ID/g
Drug uptake [17]: 0.83 % ID/g
Drug uptake [18]: 3.36 % ID/g
Ratio [19]: 6.9%
Drug uptake [20]: 2.07 % ID/g
Drug uptake [21]: 4.87 % ID/g
Drug uptake [22]: 2.29 % ID/g
Drug uptake [23]: 9.33 % ID/g
Drug uptake [24]: 0.49 % ID/g
Drug uptake [25]: 0.1 % ID/g
Drug uptake [26]: 0.87 % ID/g
Drug uptake [27]: 3.87 % ID/g
Drug uptake [28]: 0.99 % ID/g
Drug uptake [29]: 2.38 % ID/g
Drug uptake [30]: 1.27 % ID/g
Drug uptake [31]: 0.7 % ID/g
Drug uptake [32]: 1 % ID/g
Drug uptake [33]: 0.73 % ID/g
Drug uptake [34]: 1.42 % ID/g
Drug uptake [35]: 17.89 % ID/g
Drug uptake [36]: 1.23 % ID/g
Drug uptake [37]: 2.54 % ID/g

O=C1/C(=C/c2ccc(O)cc2)COc2ccc(Br)cc21
Ki [1]: 103 nM

COc1cc(/C=C2\COc3ccc(Br)cc3C2=O)ccc1O
Ki [1]: 432 nM

O=C1/C(=C/c2ccc(Br)cc2)COc2ccc(Br)cc21
Ki [1]: 144 nM

CN(C)c1ccc(/C=C2\COc3ccc(Br)cc3C2=O)cc1Br
Ki [1]: 25.5 nM

COc1cc(/C=C2\COc3ccc(Br)cc3C2=O)cc(OC)c1
Ki [1]: 39.2 nM

O=C1/C(=C/c2ccc([N+](=O)[O-])cc2)COc2ccc(Br)cc21
Ki [1]: 108 nM

CN(C)c1ccc(/C=C2\COc3ccc(Br)cc3C2=O)cc1
Ki [1]: 9.1 nM
Activity [38]: Active
Activity [39]: inactive

COc1cccc(/C=C2\COc3ccc(Br)cc3C2=O)c1
Ki [1]: 73.5 nM

COc1ccc(/C=C2\COc3ccc(Br)cc3C2=O)cc1OC
Ki [1]: 54.2 nM

Nc1ccc(/C=C2\COc3ccc(Br)cc3C2=O)cc1
Ki [1]: 63.6 nM

O=C1/C(=C/c2ccccc2)COc2ccc(Br)cc21
Ki [1]: 104 nM
